# Screens deposited in PubChem BioAssay by The Scripps Research Institute Molecular Screening Center.
# Sampled rows, rich in hits. Any-hit rate of the full collection: about 1.4%.
# SIAE inh: blocks human sialic acid acetylesterase; actives 0.69% (n = 370,000); SIAE FP-Rh probe binding, fluorescence polarization; inhibition, % at 9.66 µM; Q9HAT2; AID 1053197;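 active means inhibition above a cutoff: mean of compounds within the control limits plus 3 SD of those, cut at about 17% in these data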
# RBBP9 inhibitor: blocks human serine hydrolase RBBP9; recombinant RBBP9, FP-Rh probe fluorescence polarization; inhibition, % at 7.94 µM; actives 0.2% (n = 220,000);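 active means inhibition above the campaign mean of all tested compounds plus 3 SD, cut at about 14% in these data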
#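 Test system: recombinant human RBBP9; Timing: 30 min then 45 min, 25 °C; Detection: fluorescence polarization; Control set: RBBP9 with DMSO as uninhibited control, no-protein wells as full inhibition; Compound dosing: one concentration, 7.94 µM nominal, 0.794% DMSO; Probe or stimulus: FP-Rh activity-based probe, 375 nM before mixing.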
# HTRA1 inhibitor: blocks human HTRA1 serine peptidase | recombinant HTRA1, FP-rhodamine activity-based probe, fluorescence polarization | inhibition, % at 5.96 µM | actives 0.5% (n = 340,000); in the data active means inhibition above about 36%
# Target sequence (Q92743 whole entry, looked up): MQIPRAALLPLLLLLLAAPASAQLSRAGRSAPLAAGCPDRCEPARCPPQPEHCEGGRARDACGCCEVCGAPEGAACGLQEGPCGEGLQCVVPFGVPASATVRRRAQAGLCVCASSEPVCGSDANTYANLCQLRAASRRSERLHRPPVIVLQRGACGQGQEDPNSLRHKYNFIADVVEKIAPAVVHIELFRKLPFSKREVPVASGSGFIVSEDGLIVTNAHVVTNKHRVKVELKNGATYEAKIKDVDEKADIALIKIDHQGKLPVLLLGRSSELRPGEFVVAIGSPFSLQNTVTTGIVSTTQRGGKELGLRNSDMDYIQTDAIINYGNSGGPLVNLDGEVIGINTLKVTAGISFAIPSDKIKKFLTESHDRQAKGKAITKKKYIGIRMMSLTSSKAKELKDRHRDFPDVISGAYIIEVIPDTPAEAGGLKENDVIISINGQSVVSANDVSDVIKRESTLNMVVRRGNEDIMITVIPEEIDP
# ABHD4 inh: inhibits mouse alpha/beta hydrolase domain 4 | Q8VD66 | purified mABHD4, FP-Rh probe fluorescence polarization | inhibition, % at 8.92 µM | actives 0.54% (n = 370,000);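 active means inhibition exceeding the mean over every tested compound plus 3 SD, cut at about 30% in these data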
#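 Test system: mABHD4 protein; Read-out basis: % inhibition; Incubation: 45 min + 60 min at 25 °C; Repeats: single replicate; Technique: fluorescence polarization with parallel and perpendicular emission, 525/598 nm; Compound: 8.92 µM, single dose; Benchmarks: full inhibition S159A mutant plus DMSO, zero as sample-well median.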
# mABHD4 conf: confirmation of mouse ABHD4 inhibitors; shares compounds with ABHD4 inh; purified mABHD4, FP-Rh probe fluorescence polarization; inhibition, % at 8.92 µM; actives 55% (n = 1,800);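 active means mean inhibition across replicates above the hit cutoff set in the primary screen, cut at about 30% in these data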
# Numbers stand for hits; 0 = inactive; - = no result given; ! = not active in a repeat.
SMILES,SIAE inh,RBBP9 inhibitor,HTRA1 inhibitor,ABHD4 inh,mABHD4 conf
CCOc1ccc(NC2=CC(=O)C(=O)c3ccccc32)cc1,0,-,0,31.9,0
Oc1cccc(-c2nnc(-c3cccc(O)c3)nn2)c1,0,-,0,42.1,60.2
O=Cc1cc(OCc2ccccc2)ccc1[B-](F)(F)F,0,-,0,45.3,43.3
CCc1nc2c(OCc3ccc(OC(F)F)cc3)cccn2c1N(C)C(=O)c1ccc(OC)cc1,0,-,-,0,-
Cc1cccc2cc(/C=N/Nc3ccc(C(=O)O)cc3)c(Cl)nc12,0,0,0,38,44
COC(=O)C1=C(C)N(Cc2ccc(C(F)(F)F)cc2)C(=NCc2ccccc2)NC1c1cccc(Cl)c1 (configuration not stated),0,-,-,37,44
COc1ccc(CNS(=O)(=O)/C=C/c2ccc(OC)cc2CNC(=O)OC(C)(C)C)cc1,0,-,-,0,-
COc1ccc(S(=O)(=O)N2CCC(NC(=O)c3ccccc3)CC2)cc1,0,-,0,39.3,0
[O-]C(=C(C(=S)Nc1cccc2ccccc12)[n+]1cccc(CO)c1)c1ccc(Cl)s1,0,-,0,30.4,62.8
C(=C\c1ccccc1)/CN1CCN(C(c2ccccc2)c2ccccc2)CC1,0,0,0,95.2,0
COc1ccccc1CNc1nc(NCCOc2ccccc2Cl)c2sccc2n1,0,-,-,30.6,69.2
COc1ccc(C(C)=NNc2ccc([N+](=O)[O-])cc2S(=O)(=O)Nc2ccccc2C(=O)O)c(OC)c1,0,-,0,0,-
O=C(COC(=O)c1cc(S(=O)(=O)N2CCCC2)ccc1O)Nc1ccc(SC(F)F)cc1,0,-,0,31.2,0
COc1cc(CNc2ccc3[nH]c(=O)[nH]c3c2)cc(Cl)c1OCC(=O)NC(C)(C)C,0,0,0,40.0,35.7
Cc1n[nH]c(=S)n(NC(=O)/C=C/C(=O)Nn2c(=S)[nH]nc(C)c2=O)c1=O,0,0,0,37.7,0
Cc1ccc(O)c(C=Nc2cc(C)ccc2O)c1,-,0,0,-,-
C[C@@H]1O[C@@H](n2c3ccc(Cl)cc3c3ccc4c5cc(Cl)ccc5[nH]c4c32)[C@H](O)[C@H](O)[C@H]1O,0,-,-,0,-
O=C1CCC(C(=O)OCC(=O)c2ccccc2)N1 (configuration not stated),0,0,0,0,-
Cc1ccn2c(NCc3ccccc3)c(-c3cccc(SC4CCCCC4)c3)nc2c1,0,-,0,30,31!
O=C1/C(=C/c2ccco2)SC(=S)N1CCC(=O)N1CCCCC1CCO (configuration not stated),0,-,0,30,0
Cn1c(CNc2ccc(O)cc2)nc2ccccc21,0,-,0,58,0
COc1ccc(C(=O)N/N=C/c2ccc(OC)c(CN3CCCc4ccccc43)c2)cc1,0,0,0,0,-
Cc1cc(Cl)c(S(=O)(=O)Nc2ccc3c(c2)OCO3)cc1OCC(=O)NC1CCCCC1,0,0,0,29.6,0
CCOc1cc(CNc2ccc3c(c2)OCCO3)cc(Br)c1OC,0,0,0,0,-
CCN(CC)S(=O)(=O)c1ccc(N2CCCC2)c(C(=O)OCC(=O)Nc2cc(C)on2)c1,0,0,0,45,61
SMILES,SIAE inh,RBBP9 inhibitor,HTRA1 inhibitor,ABHD4 inh,mABHD4 conf
CN1CCN(C(c2ccc(F)cc2)c2ccc3cccnc3c2O)CC1 (configuration not stated),-,-,0,-,-
COC(=O)c1ccc2c(C(C)c3ccccc3O)c[nH]c2c1 (configuration not stated),0,-,-,0,-
CC1(C)CC(=O)C2=C(C1)OC(N)=C(C#N)C2c1cc2c(cc1[N+](=O)[O-])OCO2 (configuration not stated),0,0,0,34,0
CCCc1ccc(-c2cc(NC(=O)Cc3c(C)[nH]c4ccccc34)ccc2Nc2cccnc2)cc1,0,-,-,0,-
COc1ccc(OC)c(NC(=S)NCc2ccco2)c1,0,0,0,0,-
Cc1ccc(NC(=O)COc2cccc(-n3cnnn3)c2)cc1[N+](=O)[O-],0,-,0,0,-
O=C1C(=Cc2ccco2)CCC1=Cc1ccco1,0,-,0,30.5,0
Cc1ccccc1S(=O)(=O)NNC(=O)C(=O)NNc1ccccn1,0,0,0,35,33
CCOC(=O)C1=C(C)N=c2s/c(=C\c3ccc(O)c([N+](=O)[O-])c3)c(=O)n2C1c1ccccc1OC (configuration not stated),0,-,0,36.8,63.0
COc1ccc(C=C(C#N)C(=O)c2ccccc2)cc1,0,-,-,0,-
O=[N+]([O-])c1ccc(NN=Cc2ccc(O)cc2O)nc1,0,-,0,30,30
COc1ccc(C2CC(=O)C(c3ccccc3OC)=CN2Cc2ccccc2)cc1 (configuration not stated),0,-,-,0,-
Cc1cc(C)nc(OC(C(=O)O)C(OCCc2ccccc2)(c2ccc(F)cc2)c2ccc(F)cc2)n1 (configuration not stated),0,-,0,39.9,42.6
COc1ccccc1NC(=O)c1ccccc1Nc1ccccc1,0,-,0,0,-
COC(=O)C1=C(C)N(Cc2ccccc2)C(=NCc2cccc(C(F)(F)F)c2)N[C@H]1c1cccc(F)c1,0,-,0,37,44
CCN(CC)CCN1C(=O)C(=O)/C(=C(/O)c2c(C)[nH]c(C(=O)OC)c2C)C1c1cccs1 (configuration not stated),0,0,0,34,0
CCNc1sc(C(=O)c2cccs2)c(N)c1-c1nc2ccccc2s1,0,0,0,33.0,0
O=C(N/N=C/c1ccoc1)c1ccccc1Br,0,-,0,0,-
CN(C)CCNc1ccc2ncn3c4ccc(O)cc4c(=O)c1c23,0,-,0,0,-
Cc1cc(C)cc(Nc2ccc(C(=O)O)cc2[N+](=O)[O-])c1,0,-,0,31.8,54.0
COc1ccc(C(=O)NC(=S)NNC(=O)c2ccco2)cc1,0,-,0,0,-
CC(C)C[C@H](NC1(C(=O)NC2CCCCC2)CCN(C)CC1)C(=O)NCC(c1ccccc1)c1ccccc1,0,-,-,0,-
COc1cccc(/C=N/Nc2nccnc2Cl)c1O,0,0,0,30,41
O=C(/C=C/c1ccco1)c1cccnc1,0,-,0,36.1,0
O=C(Nc1cccc(C(F)(F)F)c1)c1ccc(-c2ccc(F)c(F)c2)c2ccoc12,0,-,-,0,-
COc1ccc(C2C3=C(CC(C)(C)CC3=O)Oc3ncn4nc(-c5cccnc5)nc4c32)cc1 (configuration not stated),0,-,0,29.6,0
O=C(NCc1ccccc1)[C@@H]1CCCN1C(=O)[C@H]1CCCN1C(=O)c1ccc(F)c(C(F)(F)F)c1,0,-,-,0,-
CCn1cc(C(=O)O)c(=O)c2cnc(N3CCN(C(=S)NC(=O)c4ccc(F)c(F)c4)CC3)nc21,0,-,0,0,-
O=C(/C=C/c1cccc(F)c1)Nc1ccc(S(=O)(=O)N2CCOCC2)cc1,0,-,0,0,-
